Activity calls are given as the source filed them. The rule behind the calls is not given here.
Key:
[1] = target: T1, Serotonin (5-HT) receptor (Rattus norvegicus) (UniProt P35563+P35365+P32305+P31388+Q9JJ16+P28564+P30994+Q62758+P08909+P14842+P30940+P35364+P19327+P28565); assay: (§1) Ability to elicit head twitches in rats (a serotonin mimetic response); type: functional; design: concentration or dose not given beside the values
Method in brief: (§2)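 Female Sprague-Dawley rats (150-250 g), compound given ip in 1% methylcellulose vehicle, dose as base weight; quantal scoring of rats showing at least one head twitch during a 2-min observation beginning 30 min after dosing; usually six rats per dose level; vehicle controls run.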

[2] = target: Sodium-dependent serotonin transporter (Rattus norvegicus) (UniProt P31652); assay: (§3) Serotonin neuronal reuptake blocking activity was determined by the antagonism of the head twitch response induced by treatment of rats; type: functional; design: concentration or dose not given beside the values
Method in brief: (§4)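 Female Sprague-Dawley rats (150-250 g) dosed ip with compound (1% methylcellulose vehicle, dose as base weight), then p-chloromethamphetamine 6.0 mg/kg ip 1 h later; head twitches observed 30 min after PCMA; scored as rats not twitching; usually six rats per dose; ED50 = dose antagonizing PCMA head twitch in 50% of animals, with 95% confidence limits.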

[3] = target: Sodium-dependent serotonin transporter (Rattus norvegicus) (UniProt P31652); assay: Serotonin neuronal reuptake blocking activity was determined by the antagonism of the head twitch response induced in rats; type: functional; design: concentration or dose not given beside the values; method in brief: as §4
[4] = target: T1, Serotonin (5-HT) receptor (Rattus norvegicus); assay: as §1; type: functional; design: concentration or dose not given beside the values; method in brief: as §2; remark: listed apart in the source
[5] = target: T1, Serotonin (5-HT) receptor (Rattus norvegicus); assay: as §1; type: functional; design: concentration or dose not given beside the values; method in brief: as §2; remark: listed apart in the source
[6] = target: Sodium-dependent serotonin transporter (Rattus norvegicus) (UniProt P31652); assay: as §3; type: functional; design: concentration or dose not given beside the values; method in brief: as §4; remark: listed apart in the source
Rattus norvegicus [7] = assay: Ability to elicit head twitches in rats a response characteristic of a serotonin mimetic action in the central nervous system was measured after 2 mg/kg of ip administration; type: functional; details: route intraperitoneal; method in brief: as §2
Rattus norvegicus [8] = assay: Ability to elicit head twitches in rats a response characteristic of a serotonin mimetic action in the central nervous system after 6 mg/kg of ip administration; type: functional; details: route intraperitoneal; method in brief: as §2
Rattus norvegicus [9] = assay: Ability to elicit head twitches in rats a response characteristic of a serotonin mimetic action in the central nervous system was measured after 0.67 mg/kg of ip administration; type: functional; details: route intraperitoneal; method in brief: as §2
Rattus norvegicus [10] = assay: Ability to elicit head twitches in rats a response characteristic of a serotonin mimetic action in the central nervous system was measured after 3 mg/kg of ip administration; type: functional; details: route intraperitoneal; method in brief: as §2
Rattus norvegicus [11] = assay: Ability to elicit head twitches in rats a response characteristic of a serotonin mimetic action in the central nervous system after 9 mg/kg of ip administration; type: functional; details: route intraperitoneal; method in brief: as §2
Rattus norvegicus [12] = assay: Serotonin neuronal reuptake blocking activity was determined by the antagonism of the head twitch response induced in rats with p-chloromethamphetamine (PCMA) after 9 mg/kg of ip administration; type: functional; details: route intraperitoneal; method in brief: as §4
Rattus norvegicus [13] = assay: Ability to elicit head twitches in rats a response characteristic of a serotonin mimetic action in the central nervous system was measured after 1.0 mg/kg of ip administration; type: functional; details: route intraperitoneal; method in brief: as §2
Rattus norvegicus [14] = assay: Serotonin neuronal reuptake blocking activity was determined by the antagonism of the head twitch response induced by treatment of rats with p-chloromethamphetamine (PCMA) after 1.0 mg/kg of ip administration; type: functional; details: route intraperitoneal; method in brief: as §4
Rattus norvegicus [15] = assay: Serotonin neuronal reuptake blocking activity was determined by the antagonism of the head twitch response induced by treatment of rats with p-chloromethamphetamine (PCMA) after 3 mg/kg of ip administration; type: functional; details: route intraperitoneal; method in brief: as §4
Rattus norvegicus [16] = assay: Serotonin neuronal reuptake blocking activity was determined by the antagonism of the head twitch response induced in rats with p-chloromethamphetamine (PCMA) after 6 mg/kg of ip administration; type: functional; details: route intraperitoneal; method in brief: as §4
Rattus norvegicus [17] = assay: Serotonin neuronal reuptake blocking activity was determined by the antagonism of the head twitch response induced by treatment of rats with p-chloromethamphetamine (PCMA) after 2 mg/kg of ip administration; type: functional; details: route intraperitoneal; method in brief: as §4
Rattus norvegicus [18] = assay: Serotonin neuronal reuptake blocking activity was determined by the antagonism of the head twitch response induced by treatment of rats with p-chloromethamphetamine (PCMA) after 0.67 mg/kg of ip administration; type: functional; details: route intraperitoneal; method in brief: as §4
Rattus norvegicus [19] = assay: Serotonin neuronal reuptake blocking activity was determined by the antagonism of the head twitch response induced in rats with p-chloromethamphetamine (PCMA) after 40 mg/kg of ip administration; type: functional; details: route intraperitoneal
Method in brief: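 Female Sprague-Dawley rats (150-250 g) dosed ip with compound in 1% methylcellulose vehicle. p-Chloromethamphetamine 6.0 mg/kg ip was given 1 h later, and head movements were observed 30 min after that. Scored as number of rats not showing head twitches. Six rats per dose unless otherwise noted. Doses expressed as base weight.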

Rattus norvegicus [20] = assay: Ability to elicit head twitches in rats a response characteristic of a serotonin mimetic action in the central nervous system after 40 mg/kg of ip administration; Animals succumbed; type: functional, organism-based; design: dose 40 mg/kg; method in brief: as §2

Chain of Sodium-dependent serotonin transporter (Rattus norvegicus) (P31652 whole entry): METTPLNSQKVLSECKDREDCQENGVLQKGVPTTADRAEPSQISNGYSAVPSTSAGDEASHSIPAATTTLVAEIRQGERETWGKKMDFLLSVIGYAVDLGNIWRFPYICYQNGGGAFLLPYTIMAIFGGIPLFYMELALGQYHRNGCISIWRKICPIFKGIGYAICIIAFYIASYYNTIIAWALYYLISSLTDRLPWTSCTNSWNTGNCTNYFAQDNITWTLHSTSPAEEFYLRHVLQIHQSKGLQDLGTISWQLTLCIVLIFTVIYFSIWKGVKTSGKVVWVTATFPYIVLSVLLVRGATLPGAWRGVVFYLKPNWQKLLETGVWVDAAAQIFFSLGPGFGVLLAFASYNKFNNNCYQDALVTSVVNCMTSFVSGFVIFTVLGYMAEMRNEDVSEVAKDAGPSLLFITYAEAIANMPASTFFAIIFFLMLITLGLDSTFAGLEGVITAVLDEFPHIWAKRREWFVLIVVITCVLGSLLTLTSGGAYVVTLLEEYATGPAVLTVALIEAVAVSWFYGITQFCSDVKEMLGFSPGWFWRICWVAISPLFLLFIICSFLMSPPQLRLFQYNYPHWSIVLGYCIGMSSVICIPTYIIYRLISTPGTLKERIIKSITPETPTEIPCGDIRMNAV

Structure (SMILES) | Activity [1] | PCMA antagonism [2] | PCMA antagonism [3] | Activity [4] | Activity [5] | PCMA antagonism [6] | also measured
COc1cccc2nc(N3CCNCC3)cnc12 | 1 | 1 | 2 | 3 | 2 | 0 | –
COc1ccc2ncc(N3CCNCC3)nc2c1 | – | – | – | – | – | – | Activity (Rattus norvegicus [7]): 5; Activity (Rattus norvegicus [8]): 6; Activity (Rattus norvegicus [9]): 1
Clc1cc2ncc(N3CCNCC3)nc2cc1Cl | 0 | 4 | 3 | 1 | 2 | 1 | –
Clc1ccc2ncc(N3CCNCC3)nc2c1 | – | – | – | – | – | – | Activity (Rattus norvegicus [10]): 1; Activity (Rattus norvegicus [11]): 3; PCMA antagonism (Rattus norvegicus [12]): 5; Activity (Rattus norvegicus [13]): 0; PCMA antagonism (Rattus norvegicus [14]): 1; PCMA antagonism (Rattus norvegicus [15]): 3
Brc1ccc2nc(N3CCNCC3)cnc2c1.Cl | – | – | – | – | – | – | PCMA antagonism (Rattus norvegicus [16]): 2; PCMA antagonism (Rattus norvegicus [17]): 3; Activity (Rattus norvegicus [7]): 4; Activity (Rattus norvegicus [8]): 2; PCMA antagonism (Rattus norvegicus [18]): 2; Activity (Rattus norvegicus [9]): 0
Oc1nc2ccccc2nc1N1CCNCC1 | 2 | – | 1 | 0 | 6 | – | –
CC(=O)N1CCN(c2cnc3cc(Cl)ccc3n2)CC1 | 2 | 1 | 0 | 1 | 2 | 0 | –
Fc1cccc2nc(N3CCNCC3)cnc12 | 6 | – | – | – | 6 | – | –
O=[N+]([O-])c1ccc2nc(N3CCNCC3)cnc2c1 | 4 | 6 | 5 | 2 | 2 | 5 | –
Cl.FC(F)(F)c1ccc2nc(N3CCNCC3)c(Sc3ccccc3)nc2c1 | 2 | 0 | – | 0 | 2 | 1 | PCMA antagonism (Rattus norvegicus [19]): 0
COc1ccc2nc(N3CCNCC3)cnc2c1 | 1 | 5 | – | – | 1 | 3 | Activity (Rattus norvegicus [20]): Active
Cn1c(=O)c(N2CCNCC2)nc2ccccc21 | – | – | – | – | – | – | Activity (Rattus norvegicus [10]): 3; Activity (Rattus norvegicus [11]): 5; PCMA antagonism (Rattus norvegicus [12]): 0; Activity (Rattus norvegicus [13]): 1; PCMA antagonism (Rattus norvegicus [14]): 1; PCMA antagonism (Rattus norvegicus [15]): 2
[O-][n+]1cc(N2CCNCC2)nc2ccccc21 | 6 | – | – | – | 6 | – | –
O=C1CN(c2cnc3ccccc3n2)CCN1 | 0 | – | – | 3 | 0 | – | –
CN(C)CCn1c(=O)c(N2CCNCC2)nc2ccccc21 | 1 | 0 | 0 | 1 | 0 | 2 | –
O=C(O)C1CN(c2cnc3ccccc3n2)CCN1 (centres undefined) | 2 | 0 | 0 | 0 | 1 | 0 | –

Source: ChEMBL document CHEMBL1121884, “Piperazinylquinoxalines with central serotoninmimetic activity” (1981)
